The values that follow come from article PMC6690775 (FEBS letters, 2019).

Where two headings read alike, the source gives them in different places.

The target in assay [1] is T1, mortalin-NBD (Homo sapiens, UniProt P38646). The assay is described as follows: ITC binding of modified ADP analogues to mortalin-NBD. The conditions noted are these: for ΔΗ: binding enthalpy change; for ΔS: binding entropy change.
The target in assay [2] is T2, Hsc70-NBD (Homo sapiens, UniProt P11142). Briefly: ITC binding of modified ADP analogues to Hsc70-NBD. Conditions: for ΔΗ: binding enthalpy change; for ΔS: binding entropy change.
For assay [3], the target named is T3, Hsp70-NBD (Homo sapiens, UniProt P0DMV8). The assay is described as follows: ITC binding of modified ADP analogues to Hsp70-NBD. Conditions: for ΔΗ: binding enthalpy change; for ΔS: binding entropy change.
Assay [4] concerns the target T1, mortalin-NBD. Briefly: Competitive inhibition of ATPase activity. The class given is biochemical. The conditions noted are these: for inhibition of ATP hydrolysis of mortalin-NBD (in words): compared with ADP. The gist of the method: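 Human mortalin-NBD (residues 52–431) was expressed in E. coli Rosetta2(DE3) with a TEV-cleaved His6 tag, then purified by Ni, size-exclusion and Blue columns. Enzyme in binding buffer (HEPES pH 7.8, MgCl2, KCl) was mixed with PNP/MESG and inhibitor at 0–3 mM. ATP was added to 50 μM final, and A360 was read every minute for 60 min at 25 °C, in triplicate, minus no-enzyme control. IC50 came from a one-site logIC50 fit. Kiapp came from a Morrison fit constrained by Et 1 μM, ATP 50 μM and a previously determined KM.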

The target in assay [5] is T2, Hsc70-NBD. The assay is described as follows: Competitive inhibition of ATPase activity. Format: biochemical. The gist of the method:
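PNP/MESG coupling (0.2 U, 0.2 μM, 10 min, 25 °C); ATP at 50 μM final started reaction; A360 read each minute for 60 min, 25 °C; triplicates minus no-enzyme control. IC50 from one-site logIC50 fit of fractional activity; Kiapp from Morrison fit constrained by prior KM.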

For assay [6], the target named is T3, Hsp70-NBD. The assay is described as follows: Competitive inhibition of ATPase activity. The class given is biochemical. The procedure, abridged: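 Human Hsp70-NBD (residues 1–381) was expressed in E. coli Rosetta2(DE3) with a TEV-cleaved His6 tag and purified by Ni, size-exclusion and Blue columns. Phosphate release (EnzChek; PNP 0.2 U, MESG 0.2 μM) was measured with inhibitor at 0–3 mM and ATP 50 μM final. A360 was read each minute for 60 min at 25 °C in triplicate, minus no-enzyme control. IC50 came from a one-site logIC50 fit of fractional activity; Kiapp came from a Morrison fit of V0.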

The target in assay [7] is T1, mortalin-NBD. Conditions: previously reported; cited from earlier work.
[8] abbreviates: mortalin-NBD, ITC Kd relative to ADP.
Where [9] appears, read: read-out: KIapp, mortalin-NBD 1 μM, ATP 50 μM, 25 °C, Morrison fit.

T1 sequence (P38646 52-431): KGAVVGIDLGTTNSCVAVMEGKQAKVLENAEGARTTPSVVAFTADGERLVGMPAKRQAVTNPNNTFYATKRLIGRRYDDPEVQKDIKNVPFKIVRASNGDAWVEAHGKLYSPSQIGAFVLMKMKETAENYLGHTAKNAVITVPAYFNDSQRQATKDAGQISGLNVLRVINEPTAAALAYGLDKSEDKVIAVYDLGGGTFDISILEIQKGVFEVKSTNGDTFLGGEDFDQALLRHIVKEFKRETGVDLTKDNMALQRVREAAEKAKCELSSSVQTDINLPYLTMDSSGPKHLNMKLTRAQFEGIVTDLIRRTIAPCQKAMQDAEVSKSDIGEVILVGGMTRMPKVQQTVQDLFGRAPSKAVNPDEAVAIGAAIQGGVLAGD
T2 sequence (P11142 1-385): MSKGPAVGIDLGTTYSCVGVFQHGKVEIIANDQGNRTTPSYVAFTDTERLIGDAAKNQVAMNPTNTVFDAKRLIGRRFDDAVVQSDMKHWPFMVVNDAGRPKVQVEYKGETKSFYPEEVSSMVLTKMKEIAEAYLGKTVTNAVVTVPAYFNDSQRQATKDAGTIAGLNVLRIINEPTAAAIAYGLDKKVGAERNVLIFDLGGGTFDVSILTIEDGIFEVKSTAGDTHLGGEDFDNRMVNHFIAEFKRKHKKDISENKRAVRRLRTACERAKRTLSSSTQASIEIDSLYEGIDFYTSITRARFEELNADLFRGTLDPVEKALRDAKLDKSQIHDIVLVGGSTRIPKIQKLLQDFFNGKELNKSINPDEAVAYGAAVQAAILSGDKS
T3 sequence (P0DMV8 1-381): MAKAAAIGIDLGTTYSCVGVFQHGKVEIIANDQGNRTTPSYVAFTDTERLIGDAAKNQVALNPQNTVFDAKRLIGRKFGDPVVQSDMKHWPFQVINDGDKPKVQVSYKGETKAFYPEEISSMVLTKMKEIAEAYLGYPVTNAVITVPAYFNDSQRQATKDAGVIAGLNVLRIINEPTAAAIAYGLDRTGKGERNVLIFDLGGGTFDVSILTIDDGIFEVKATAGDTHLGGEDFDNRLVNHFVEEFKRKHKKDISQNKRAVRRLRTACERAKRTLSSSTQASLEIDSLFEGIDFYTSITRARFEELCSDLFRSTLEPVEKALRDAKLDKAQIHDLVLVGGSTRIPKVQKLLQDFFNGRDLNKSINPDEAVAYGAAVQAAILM

The Kd is a measure of binding affinity in units of concentration. As usually defined, the IC50 is the concentration needed to halve the response being measured. Low readings indicate greater potency, high ones weaker potency. For the compound `O=P(O)(O)OP(=O)(O)OC[C@H]1O[C@@H](n2cnc3c(NC4CCCCC4)ncnc32)[C@H](O)[C@@H]1O` [6-cHe ADP, N6-cyclohexyladenosine-5’-diphosphate], the Kd in assay [1] turned out to be 14.1 µM; in assay [2], 0.357 µM; in assay [3], 0.199 µM. The ΔΗ in assay [1] (ITC, 25 °C, mortalin-NBD) is -5.28 ± 0.0693 kcal/mol; in assay [2] (ITC, 25 °C, Hsc70-NBD), -6.006 ± 0.562 kcal/mol; in assay [3] (ITC, 25 °C, Hsp70-NBD), -4.967 ± 0.146 kcal/mol. The ΔS in assay [1] (ITC, 25 °C, mortalin-NBD) was 18.84 ± 0.87 J/mol·K; in assay [2] (ITC, 25 °C, Hsc70-NBD), 37.74 ± 7.36 J/mol·K; in assay [3] (ITC, 25 °C, Hsp70-NBD) it was 57.67 ± 0.64 J/mol·K. Moreover, the IC50 in assay [4] is 1600 µM; in assay [5], 2230 µM; in assay [6], 2490 µM. In addition, the Ki in assay [4] turned out to be 733 ± 82.1 µM; in assay [5], 622 ± 183 µM; in assay [6] it was 1240 ± 164 µM. In addition, the “inhibition of ATP hydrolysis of mortalin-NBD (in words)” value in assay [4] is “weakest inhibition”.

For the compound `Cc1cccc(CNc2ncnc3c2ncn3[C@@H]2O[C@H](COP(=O)(O)OP(=O)(O)O)[C@@H](O)[C@H]2O)c1` [6-(3-MeBn) ADP, N6-(3-methylbenzyl)adenosine-5’-diphosphate], the Kd was 11.4 µM in assay [1], 3.35 µM in assay [2] and 0.252 µM in assay [3]. The ΔΗ in assay [1] (ITC, 25 °C, mortalin-NBD) was -3.13 ± 0.0545 kcal/mol; in assay [2] (ITC, 25 °C, Hsc70-NBD), -10.22 ± 0.906 kcal/mol; in assay [3] (ITC, 25 °C, Hsp70-NBD), -4.787 ± 0.225 kcal/mol. For the same compound, the ΔS in assay [1] (ITC, 25 °C, mortalin-NBD) is 50.2 ± 1.73 J/mol·K; in assay [2] (ITC, 25 °C, Hsc70-NBD), −41.10 ± 12.94 J/mol·K; in assay [3] (ITC, 25 °C, Hsp70-NBD), 58.44 ± 3.96 J/mol·K. In addition, the IC50 in assay [4] was 1430 µM; in assay [5], 8040 µM; in assay [6], 1870 µM. Further, the Ki in assay [4] is 675 ± 99.4 µM; in assay [5], 682 ± 179 µM; in assay [6], 1300 ± 148 µM.

For `CSc1nc(N)c2ncn([C@@H]3O[C@H](COP(=O)(O)OP(=O)(O)O)[C@@H](O)[C@H]3O)c2n1` [2-MeS ADP, 2-methylthio-adenosine-5’-diphosphate], the Kd in assay [1] came to 9.81 µM. Moreover, in assay [1] (ITC, 25 °C, mortalin-NBD), the ΔΗ is -2.96 ± 0.865 kcal/mol and the ΔS amounted to 54.5 ± 16.5 J/mol·K. Besides, the “decrease in affinity compared to ADP” value in assay [1] (setting [8]) is around 2 fold. The “binding to Hsc70-NBD (in words)” value in assay [2] (ITC) is given as “did not yield data that could be fitted”. The “binding to Hsp70-NBD (in words)” value in assay [3] (ITC) is on record as “did not yield data that could be fitted”. In assay [4], the IC50 is 902 µM and the Ki was found to be 523 ± 98.3 µM. Besides, the “inhibition of Hsc70-NBD (in words)” value in assay [5] is on record as “no reliably demonstrable inhibition”. The “inhibition of Hsp70-NBD (in words)” value in assay [6] was “no reliably demonstrable inhibition”.

As for `Nc1nc(Cl)nc2c1ncn2[C@@H]1O[C@H](COP(=O)(O)OP(=O)(O)O)[C@@H](O)[C@H]1O` [2-Cl ADP], in assay [1] (ITC, 25 °C, mortalin-NBD), the Kd is 1.77 µM, the ΔΗ is -4.54 ± 0.172 kcal/mol and the ΔS is on record as 45.4 ± 3.04 J/mol·K. The “affinity tighter than ADP” value in assay [1] (setting [8]) is given as ~ 3 fold. Also, the “binding to Hsc70-NBD (in words)” value in assay [2] (ITC) is on record as “did not yield data that could be fitted”. Also, the “binding to Hsp70-NBD (in words)” value in assay [3] (ITC) is “did not yield data that could be fitted”. The “inhibition of ATP hydrolysis of mortalin-NBD (in words)” value in assay [4] is recorded as “more effectively compared to ADP”. In addition, the Ki in assay [4] (setting [9]) was 45.1 ± 2.42 µM. In addition, the “inhibition of Hsc70-NBD (in words)” value in assay [5] was “no reliably demonstrable inhibition”. Moreover, the “inhibition of Hsp70-NBD (in words)” value in assay [6] is on record as “no reliably demonstrable inhibition”.

With `O=P(O)(O)OP(=O)(O)OC[C@H]1O[C@@H](n2cnc3c(NCc4ccccc4)ncnc32)[C@H](O)[C@@H]1O` [6-Bn ADP, N6-benzyladenosine-5’-diphosphate], the Kd came to 3.52 µM in assay [1], 0.159 µM in assay [2] and 2.16 µM in assay [3]. Besides, the ΔΗ is -2.99 ± 0.839 kcal/mol in assay [1] (ITC, 25 °C, mortalin-NBD); -4.077 ± 0.0645 kcal/mol in assay [2] (ITC, 25 °C, Hsc70-NBD); -3.941 ± 1.02 kcal/mol in assay [3] (ITC, 25 °C, Hsp70-NBD). In addition, the ΔS in assay [1] (ITC, 25 °C, mortalin-NBD) is 61.8 ± 12.1 J/mol·K; in assay [2] (ITC, 25 °C, Hsc70-NBD), 72.13 ± 2.77 J/mol·K; in assay [3] (ITC, 25 °C, Hsp70-NBD), 53.04 ± 14.20 J/mol·K. The “affinity tighter than ADP” value in assay [1] (setting [8]) was ~ 1.5 fold. Also, the IC50 in assay [4] is 119 µM; in assay [5], 1470 µM; in assay [6], 2330 µM. The figures for the Ki in assay [4], in assay [5] and in assay [6] were 86.5 ± 10.3 µM, 295 ± 67.2 µM and 1610 ± 137 µM, respectively. Besides, the “inhibition of ATP hydrolysis of mortalin-NBD (in words)” value in assay [4] is recorded as “more effectively compared to ADP”.

On to `Nc1ncnc2c1ncn2[C@@H]1O[C@H](COP(=O)(O)OP(=O)(O)O)[C@@H](O)[C@H]1O` [ADP, reference compound], for which the ΔΗ in assay [1] (ITC, 25 °C, mortalin-NBD) is -6.52 ± 0.308 kcal/mol; in assay [2] (ITC, 25 °C, Hsc70-NBD) it was -7.359 ± 0.022 kcal/mol; in assay [3] (ITC, 25 °C, Hsp70-NBD) it was -5.731 ± 0.203 kcal/mol. Further, the ΔS turned out to be 9.36 ± 4.48 J/mol·K in assay [1] (ITC, 25 °C, mortalin-NBD); 34.19 ± 1.55 J/mol·K in assay [2] (ITC, 25 °C, Hsc70-NBD); 60.54 ± 3.65 J/mol·K in assay [3] (ITC, 25 °C, Hsp70-NBD). Also, the dissociation constant Kd in assay [2] (ITC, 25 °C, Hsc70-NBD) is 0.0665 µM; in assay [3] (ITC, 25 °C, Hsp70-NBD) it was 0.0435 µM; in assay [7] it was 5.3 ± 0.106 µM. Besides, the Ki in assay [4] (setting [9]) was 353 ± 36.2 µM; in assay [5] (read-out: KIapp, Hsc70-NBD, ATP 50 μM, Morrison fit, ~ denotes ambiguous data), 239 ± 32.2 µM; in assay [6] (read-out: KIapp, Hsp70-NBD, ATP 50 μM, Morrison fit, ~ denotes ambiguous data) it was 440 ± 47.8 µM. Further, the “log IC50” value in assay [5] (Hsc70-NBD, ATP 50 μM, one-site logIC50 fit) is 2.734 ± 0.117; in assay [6] (Hsp70-NBD, ATP 50 μM, one-site logIC50 fit), 2.697 ± 0.091.

As for `O=P(O)(O)OP(=O)(O)OC[C@H]1O[C@@H](n2cnc3c(NCc4ccco4)ncnc32)[C@H](O)[C@@H]1O` [6-Fu ADP, N6-furfuryladenosine-5’-diphosphate], the Kd in assay [1] came to 5.84 µM; in assay [2], 8.7 µM; in assay [3], 4.27 µM. The ΔΗ is -5.04 ± 0.277 kcal/mol in assay [1] (ITC, 25 °C, mortalin-NBD); -5.457 ± 0.514 kcal/mol in assay [2] (ITC, 25 °C, Hsc70-NBD); -2.395 ± 0.562 kcal/mol in assay [3] (ITC, 25 °C, Hsp70-NBD). The ΔS is 28.7 ± 6.85 J/mol·K in assay [1] (ITC, 25 °C, mortalin-NBD); 19.22 ± 5.06 J/mol·K in assay [2] (ITC, 25 °C, Hsc70-NBD); 68.77 ± 8.28 J/mol·K in assay [3] (ITC, 25 °C, Hsp70-NBD). Also, the IC50 is 558 µM in assay [4], 6780 µM in assay [5] and 3240 µM in assay [6]. The Ki was found to be 565 ± 49.6 µM in assay [4], 723 ± 179 µM in assay [5] and 1860 ± 172 µM in assay [6].

`O=P(O)(O)OP(=O)(O)OC[C@H]1O[C@@H](n2cnc3c(NCCc4ccccc4)ncnc32)[C@H](O)[C@@H]1O` [6-PheEt ADP, N6-(2-phenylethyl)adenosine-5’-diphosphate]: the Kd in assay [1] was found to be 4.19 µM; in assay [2] it was 0.237 µM; in assay [3], 0.143 µM. The ΔΗ in assay [1] (ITC, 25 °C, mortalin-NBD) was -8.1 ± 0.495 kcal/mol; in assay [2] (ITC, 25 °C, Hsc70-NBD), -4.316 ± 0.022 kcal/mol; in assay [3] (ITC, 25 °C, Hsp70-NBD), -10.8 ± 0.208 kcal/mol. For the same compound, the ΔS in assay [1] (ITC, 25 °C, mortalin-NBD) was −10.4 ± 5.17 J/mol·K; in assay [2] (ITC, 25 °C, Hsc70-NBD), 65.31 ± 1.22 J/mol·K; in assay [3] (ITC, 25 °C, Hsp70-NBD), −22.97 ± 3.25 J/mol·K. For the same compound, in assay [1] (setting [8]), the “affinity tighter than ADP” value was ~ 1.25 fold. Besides, the IC50 is 173 µM in assay [4], 2100 µM in assay [5] and 3120 µM in assay [6]. In addition, the values for the Ki in assay [4], in assay [5] and in assay [6] were 97.3 ± 9.96 µM, 445 ± 101 µM and 1160 ± 189 µM, respectively. In assay [4], the “inhibition of ATP hydrolysis of mortalin-NBD (in words)” value was “more effectively compared to ADP”.
